Results published in ChEMBL document CHEMBL4145558, “Structure-Activity Relationship Study on Odoamide: Insights into the Bioactivities of Aurilide-Family Hybrid Peptide-Polyketides” (ACS Med Chem Lett, 2018).

Key:
[1] = Protein binding in 10% fetal bovine serum at 1 uM after 4 hrs in presence of cell culture medium by rapid equilibrium dialysis based LC-MS/MS analysis; type: ADME, cell-free, Bos taurus; conditions: cattle, 10% fetal bovine serum in cell culture medium; read-out: PB (converted)
Summary of the method: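 Peptides tested in cell culture medium supplemented with 10% (v/v) fetal bovine serum. The ratio of unbound peptide was determined.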

A549 = assay: Cytotoxicity against human A549 cells assessed as inhibition of cell growth after 72 hrs by MTS assay; type: functional, cell-based; conditions: A549, 72 h
Summary of the method: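 A549 cells exposed to each peptide for 72 h; growth read by MTS assay. IC50 taken as the concentration giving 50% growth inhibition, n = 3.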

[2] = Permeability of the compound in pH 7.4 phosphate buffer solution after 4 hrs by LC-MS/MS based PAMPA assay; type: ADME; conditions: read-out: permeability
Summary of the method: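 PAMPA run at pH 7.4, under the in vitro bioassay conditions.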

Row | SMILES | fraction unbound at 4 h, 1 µM [1] | Papp at 4 h [2] [×10⁻⁶ cm/s] | IC50 (A549) [nM]
1 | CCC[C@H](C)[C@H]1OC(=O)[C@H](C)N(C)C(=O)[C@@H]([C@@H](C)CC)NC(=O)CN(C)C(=O)[C@@H](Cc2ccccc2)N(C)C(=O)[C@H](C)NC(=O)[C@@H]([C@@H](C)CC)OC(=O)/C(C)=C/C[C@H](O)[C@@H]1C | – | – | 645
2 | CCC[C@H](C)[C@H]1OC(=O)[C@H](C)N(C)C(=O)[C@H]([C@@H](C)CC)NC(=O)CN(C)C(=O)[C@H](Cc2ccccc2)N(C)C(=O)[C@H](C)NC(=O)[C@@H]([C@@H](C)CC)OC(=O)/C(C)=C/C[C@H](O)[C@@H]1C | – | – | 48
3 | CCC[C@H](C)[C@H]1OC(=O)[C@H](C)N(C)C(=O)[C@H]([C@@H](C)CC)NC(=O)CN(C)C(=O)[C@@H](Cc2ccccc2)N(C)C(=O)[C@H](C)NC(=O)[C@@H]([C@@H](C)CC)OC(=O)/C(C)=C/C=C/[C@@H]1C | – | – | 28
4 | CCC[C@H](C)[C@@H](O)[C@@H](C)[C@@H]1C/C=C(\C)C(=O)O[C@H]([C@@H](C)CC)C(=O)N[C@@H](C)C(=O)N(C)[C@H](Cc2ccccc2)C(=O)N(C)CC(=O)N[C@@H]([C@@H](C)CC)C(=O)N(C)[C@@H](C)C(=O)O1 | – | – | 4.5
5 | CCC[C@H](C)[C@H]1OC(=O)[C@H](C)N(C)C(=O)[C@H]([C@@H](C)CC)NC(=O)CN(C)C(=O)[C@@H](Cc2ccccc2)NC(=O)[C@H](C)NC(=O)[C@@H]([C@@H](C)CC)OC(=O)/C(C)=C/C[C@H](O)[C@@H]1C | – | – | 5.4

The next lines start with results.

Row | fraction unbound at 4 h, 1 µM [1] | Papp at 4 h [2] [×10⁻⁶ cm/s] | SMILES | IC50 (A549) [nM]
6 | 0.028 | > 1 | CCC[C@H](C)[C@H]1OC(=O)[C@H](C)N(C)C(=O)[C@H]([C@@H](C)CC)NC(=O)CN(C)C(=O)[C@@H](Cc2ccccc2)N(C)C(=O)[C@H](C)NC(=O)[C@@H]([C@@H](C)CC)OC(=O)/C(C)=C/C[C@H](OC)[C@@H]1C | 4.3
7 | – | > 1 | CCC[C@H](C)[C@H]1OC(=O)[C@H](C)N(C)C(=O)[C@H]([C@@H](C)CC)NC(=O)CN(C)C(=O)[C@@H](Cc2ccccc2)N(C)C(=O)[C@@H](C)NC(=O)[C@@H]([C@@H](C)CC)OC(=O)/C(C)=C/C[C@H](O)[C@@H]1C | 1550
8 | – | > 1 | CCC[C@H](C)[C@H]1OC(=O)[C@H](C)N(C)C(=O)[C@H]([C@@H](C)CC)NC(=O)CCN(C)C(=O)[C@@H](Cc2ccccc2)N(C)C(=O)[C@H](C)NC(=O)[C@@H]([C@@H](C)CC)OC(=O)/C(C)=C/C[C@H](O)[C@@H]1C | 74
9 | 0.145 | > 1 | CCC[C@H](C)[C@H]1OC(=O)[C@@H](C)N(C)C(=O)[C@H]([C@@H](C)CC)NC(=O)CN(C)C(=O)[C@@H](Cc2ccccc2)N(C)C(=O)[C@H](C)NC(=O)[C@@H]([C@@H](C)CC)OC(=O)/C(C)=C/C[C@H](O)[C@@H]1C | 1.9
10 | 0.241 | > 1 | CCC[C@H](C)[C@H]1OC(=O)[C@H](C)N(C)C(=O)[C@H]([C@@H](C)CC)NC(=O)CN(C)C(=O)[C@@H](Cc2ccccc2)N(C)C(=O)[C@H](C)NC(=O)[C@@H]([C@@H](C)CC)OC(=O)/C(C)=C/C[C@H](O)[C@@H]1C | 4.2
11 | – | > 1 | CCC[C@H](C)[C@H]1OC(=O)[C@H](C)N(C)C(=O)[C@H]([C@@H](C)CC)NC(=O)CNC(=O)[C@@H](Cc2ccccc2)N(C)C(=O)[C@H](C)NC(=O)[C@@H]([C@@H](C)CC)OC(=O)/C(C)=C/C[C@H](O)[C@@H]1C | 31
